Consider 25 molecules from ChEMBL document CHEMBL1914425, “Amine-alkyl derivatives of hydantoin: new tool to combat resistant bacteria” (2011).

The subject of assay [1] is Klebsiella aerogenes. The assay can be described thus: Antibacterial activity against Enterobacter aerogenes ATCC 13048 after 18 hrs by two fold serial dilution method. It is filed as functional. The conditions noted are these: ATCC 13048, 18 h.
Assay [2] relates to Klebsiella aerogenes. As to the kind of experiment: Antibacterial activity against AcrAB-TolC-over producing Enterobacter aerogenes CM-64 after 18 hrs by two fold serial dilution method. In kind it is functional. The conditions noted are these: CM-64, 18 h.
Assay [3] concerns Klebsiella aerogenes. The assay can be described thus: Inhibition of AcrAB-TolC efflux pump in Enterobacter aerogenes CM-64 assessed as effect on nalidixic acid MIC at 62.5 uM relative to control.
The test system of assay [4] is Klebsiella aerogenes. As to the kind of experiment: Inhibition of AcrAB-TolC efflux pump in Enterobacter aerogenes ATCC 13048 assessed as effect on nalidixic acid MIC at 62.5 uM relative to control.
Assay [5] has as its system Klebsiella aerogenes. The assay can be described thus: Inhibition of AcrAB-TolC efflux pump in Enterobacter aerogenes CM-64 assessed as fold decrease in nalidixic acid MIC at 333 uM relative to control. The procedure, abridged: (§1)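 Nalidixic acid MIC (two-fold serial dilutions, about 10^6 cells/mL Mueller-Hinton broth, 18 h, 37 C) determined with a fixed sub-inhibitory level of compound present during incubation. Activity gain A = nalidixic acid MIC without compound divided by MIC with compound. PAbN at 0.050 mM served as reference inhibitor.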

Assay [6] has as its system Klebsiella aerogenes. As to the kind of experiment: Inhibition of AcrAB-TolC efflux pump in Enterobacter aerogenes ATCC 13048 assessed as effect on nalidixic acid MIC at 100 uM relative to control. Summed up: as §1
Assay [7] deals with Klebsiella aerogenes. The assay can be described thus: Inhibition of AcrAB-TolC efflux pump in Enterobacter aerogenes CM-64 assessed as fold decrease in nalidixic acid MIC at 62.5 uM relative to control. The procedure, abridged: as §1
For assay [8], the system named is Klebsiella aerogenes. As to the kind of experiment: Inhibition of AcrAB-TolC efflux pump in Enterobacter aerogenes ATCC 13048 assessed as fold decrease in nalidixic acid MIC at 62.5 uM relative to control. The procedure, abridged: as §1
The test system of assay [9] is Klebsiella aerogenes. The assay can be described thus: Inhibition of AcrAB-TolC efflux pump in Enterobacter aerogenes CM-64 assessed as fold decrease in nalidixic acid MIC at 100 uM relative to control. Summed up: as §1

SMILES strings stand for the structures. In brackets after ≈: the same amount, converted by molar mass. Activity calls are given as the source filed them. The calls are words filed in the database; no cut-off is given here.

A word on the MIC: it is the lowest concentration that inhibits growth of the organism. Low readings indicate inhibition by little substance, high ones a need for much substance. In the case of `COC(=O)CN1C(=O)N(CC(O)CNC(C)C)C(c2ccccc2)(c2ccccc2)C1=O` (configuration not stated), the minimum inhibitory concentration (MIC) against Klebsiella aerogenes [1] and with Klebsiella aerogenes [2] was 125 µM (≈ 54.9 µg/mL) each time. In addition, the inhibition entry in the assay on Klebsiella aerogenes [3] and with Klebsiella aerogenes [4] was “inactive” in each case.
With `CCOC(=O)N1CCN(CCCCCCCCN2C(=O)N(CC(=O)OC)C(=O)C2(c2ccccc2)c2ccccc2)CC1`, the MIC in the assay with Klebsiella aerogenes [1] and in the assay on Klebsiella aerogenes [2] was 1250 µM (≈ 741 µg/mL) throughout. Further, the inhibition result in the assay on Klebsiella aerogenes [3] and with Klebsiella aerogenes [4] was “inactive” throughout.
As for `COC(=O)CN1C(=O)N(CC(O)CN2CCN(c3ccccc3)CC2)C(c2ccccc2)(c2ccccc2)C1=O` (configuration not stated), the MIC with Klebsiella aerogenes [1] and against Klebsiella aerogenes [2] was 5000 µM (≈ 2710 µg/mL) each time. The fold change (FC) with Klebsiella aerogenes [5] came out at 4.
As for `O=C1NC(=O)C(c2ccccc2)(c2ccccc2)N1CCCCN1CCN(c2ccccc2)CC1`, the MIC against Klebsiella aerogenes [1] and against Klebsiella aerogenes [2] was over 500 µM in each case. Further, the inhibition result in the assay on Klebsiella aerogenes [6] was “inactive”.
On to `COc1ccccc1N1CCN(CC(O)CN2C(=O)N(CC(=O)O)C(=O)C2(c2ccccc2)c2ccccc2)CC1` (configuration not stated), for which the MIC amounted to 125 µM (≈ 69.8 µg/mL) with Klebsiella aerogenes [1] and 250 µM (≈ 140 µg/mL) in the assay on Klebsiella aerogenes [2]. The fold change (FC) was 4 in the assay with Klebsiella aerogenes [7] and 2 in the assay with Klebsiella aerogenes [8].
As to `NCCCN1C(=O)N(CC(=O)O)C(=O)C1(c1ccccc1)c1ccccc1`, the minimum inhibitory concentration (MIC) against Klebsiella aerogenes [1] and with Klebsiella aerogenes [2] was 1250 µM (≈ 459 µg/mL) each time. The inhibition result with Klebsiella aerogenes [3] and in the assay with Klebsiella aerogenes [4] was “inactive” in each case.
In the case of `COC(=O)CN1C(=O)N(CCCCCCCCN2CCNCC2)C(c2ccccc2)(c2ccccc2)C1=O`, the MIC against Klebsiella aerogenes [1] and against Klebsiella aerogenes [2] was 1250 µM (≈ 651 µg/mL) throughout. Moreover, the inhibition result in the assay on Klebsiella aerogenes [3] and with Klebsiella aerogenes [4] was “inactive” throughout.
For the molecule `NCCCCCCN1C(=O)N(CC(=O)O)C(=O)C1(c1ccccc1)c1ccccc1`, the MIC in the assay with Klebsiella aerogenes [1] and against Klebsiella aerogenes [2] was 1250 µM (≈ 512 µg/mL) in each case. The inhibition entry in the assay with Klebsiella aerogenes [3] and in the assay with Klebsiella aerogenes [4] was “inactive” throughout.
In the case of `O=C(O)CN1C(=O)N(CCCN2CCCN3CCCN=C32)C(c2ccccc2)(c2ccccc2)C1=O`, the MIC against Klebsiella aerogenes [1] and against Klebsiella aerogenes [2] was 1250 µM (≈ 612 µg/mL) throughout. Also, the inhibition entry with Klebsiella aerogenes [3] and in the assay on Klebsiella aerogenes [4] was “inactive” in each case.
`COc1ccccc1N1CCN(CCCCN2C(=O)N(CC(=O)O)C(=O)C2(c2ccccc2)c2ccccc2)CC1`: the values for the MIC with Klebsiella aerogenes [1] and against Klebsiella aerogenes [2] were 62.5 µM (≈ 34.8 µg/mL) and 250 µM (≈ 139 µg/mL), respectively. Besides, the results for the fold change (FC) with Klebsiella aerogenes [7] and with Klebsiella aerogenes [8] were 4 and 2, respectively.
Regarding `O=C(O)CN1C(=O)N(CCCCCCN2CCCN3CCCN=C23)C(c2ccccc2)(c2ccccc2)C1=O`, the MIC against Klebsiella aerogenes [1] and in the assay on Klebsiella aerogenes [2] was 1250 µM (≈ 665 µg/mL) throughout. Moreover, the inhibition result with Klebsiella aerogenes [3] and in the assay on Klebsiella aerogenes [4] was “inactive” each time.
With `CCOC(=O)N1CCN(CCCCCCN2C(=O)N(CC(=O)OC)C(=O)C2(c2ccccc2)c2ccccc2)CC1`, the MIC in the assay with Klebsiella aerogenes [1] and in the assay with Klebsiella aerogenes [2] was 1250 µM (≈ 706 µg/mL) in each case. Also, the inhibition result in the assay on Klebsiella aerogenes [3] and with Klebsiella aerogenes [4] was “inactive” each time.
Turning to `COC(=O)CN1C(=O)N(CC(CN2CCN(c3ccccc3)CC2)OC(C)=O)C(c2ccccc2)(c2ccccc2)C1=O` (configuration not stated), the MIC against Klebsiella aerogenes [1] and in the assay with Klebsiella aerogenes [2] was 250 µM (≈ 146 µg/mL) in each case.
On to `CC(=O)OC(CN1CCN(c2ccccc2)CC1)CN1C(=O)N(C)C(=O)C1(c1ccccc1)c1ccccc1` (configuration not stated), for which the MIC in the assay on Klebsiella aerogenes [1] and against Klebsiella aerogenes [2] was over 500 µM throughout. Further, the inhibition entry in the assay on Klebsiella aerogenes [6] is “inactive”.
Consider `CCOC(=O)N1CCN(CCCCN2C(=O)N(CC(=O)O)C(=O)C2(c2ccccc2)c2ccccc2)CC1`, for which the MIC with Klebsiella aerogenes [1] and in the assay on Klebsiella aerogenes [2] was 1250 µM (≈ 653 µg/mL) each time. For the same molecule, the inhibition result with Klebsiella aerogenes [3] and in the assay with Klebsiella aerogenes [4] was “inactive” each time.
As for `COc1ccccc1N1CCN(CCCN2C(=O)N(C)C(=O)C2(c2ccccc2)c2ccccc2)CC1`, the MIC in the assay with Klebsiella aerogenes [1] and against Klebsiella aerogenes [2] was over 500 µM each time. Besides, the inhibition result in the assay with Klebsiella aerogenes [6] is “inactive”.
As for `CN1C(=O)N(CCCCCN2CCN(c3ccccc3)CC2)C(c2ccccc2)(c2ccccc2)C1=O`, the MIC with Klebsiella aerogenes [1] and in the assay with Klebsiella aerogenes [2] was over 500 µM each time. Further, the fold change (FC) in the assay on Klebsiella aerogenes [9] was 4. Also, the inhibition result in the assay on Klebsiella aerogenes [6] is “inactive”.
On to `CN1C(=O)N(CC(O)CN2CCN(c3ccccc3)CC2)C(c2ccccc2)(c2ccccc2)C1=O` (configuration not stated), for which the MIC against Klebsiella aerogenes [1] and in the assay on Klebsiella aerogenes [2] was over 500 µM throughout. Also, in the assay on Klebsiella aerogenes [6], the inhibition entry was “inactive”.
As for `CCOC(=O)N1CCN(CCCCN2C(=O)N(CC(=O)OC)C(=O)C2(c2ccccc2)c2ccccc2)CC1`, the MIC in the assay on Klebsiella aerogenes [1] and against Klebsiella aerogenes [2] was 1250 µM (≈ 671 µg/mL) throughout. The inhibition result in the assay on Klebsiella aerogenes [3] and in the assay with Klebsiella aerogenes [4] was “inactive” throughout.
For the molecule `CCOC(=O)N1CCN(CCCCCN2C(=O)N(CC(=O)OC)C(=O)C2(c2ccccc2)c2ccccc2)CC1`, the minimal inhibitory concentration (MIC) in the assay with Klebsiella aerogenes [1] and against Klebsiella aerogenes [2] was 1250 µM (≈ 688 µg/mL) each time. In addition, the inhibition result with Klebsiella aerogenes [3] and with Klebsiella aerogenes [4] was “inactive” throughout.
Turning to `COC(=O)CN1C(=O)N(CCCCN2CCN(c3ccccc3)CC2)C(c2ccccc2)(c2ccccc2)C1=O`, the MIC in the assay on Klebsiella aerogenes [1] and against Klebsiella aerogenes [2] was over 500 µM in each case. Besides, in the assay with Klebsiella aerogenes [9], the fold change (FC) was found to be 4. Further, the inhibition entry in the assay on Klebsiella aerogenes [6] was “inactive”.
As to `NCCCCN1C(=O)N(CC(=O)O)C(=O)C1(c1ccccc1)c1ccccc1`, the minimal inhibitory concentration (MIC) in the assay on Klebsiella aerogenes [1] and against Klebsiella aerogenes [2] was 1250 µM (≈ 477 µg/mL) throughout. In addition, the inhibition entry in the assay with Klebsiella aerogenes [3] and with Klebsiella aerogenes [4] was “inactive” in each case.
Take `O=C(O)CN1C(=O)N(CCCCN2CCCN3CCCN=C23)C(c2ccccc2)(c2ccccc2)C1=O`: the MIC with Klebsiella aerogenes [1] and against Klebsiella aerogenes [2] was 1250 µM (≈ 630 µg/mL) in each case. Further, the inhibition result in the assay with Klebsiella aerogenes [3] and in the assay with Klebsiella aerogenes [4] was “inactive” in each case.
With `COC(=O)CN1C(=O)N(CCCN2CCN(c3ccccc3)CC2)C(c2ccccc2)(c2ccccc2)C1=O`, the MIC in the assay with Klebsiella aerogenes [1] and against Klebsiella aerogenes [2] was over 500 µM throughout. Besides, the inhibition result in the assay on Klebsiella aerogenes [6] was “inactive”.
Take `O=C(O)CN1C(=O)N(CCCCCN2CCCN3CCCN=C23)C(c2ccccc2)(c2ccccc2)C1=O`: the MIC against Klebsiella aerogenes [1] and with Klebsiella aerogenes [2] was 1250 µM (≈ 647 µg/mL) each time. Further, the inhibition result with Klebsiella aerogenes [3] and in the assay on Klebsiella aerogenes [4] was “inactive” each time.
